# Screens (PubChem)
# Compounds with a hit are over-represented: about 2.6% of the library has one in this group of screens.
# IMP-1 inhibitor: IMP-1 metallo-beta-lactamase inhibitors, primary screen, biochemical, epi-absorbance readout, Pseudomonas aeruginosa enzyme | hit rate 0.45% among 290,000 | AID 1556, 2009 | purified IMP-1, nitrocefin hydrolysis, epi-absorbance fluorescence | metallo-beta-lactamase IMP-1 (Pseudomonas aeruginosa) | inhibition, % at 5.6 µM;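 active = inhibition above the mean plus 3 SD of all compounds in the same screening run, cut at about 4.5% in these data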;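 note: 0% = IMP-1 with DMSO and 100% = DMSO wells lacking enzyme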
#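 Material – recombinant IMP-1 enzyme, purified · Amount – IMP-1 0.2 nM before substrate addition · Medium – HEPES buffer pH 7.1 with ZnSO4 and Brij 35 · Timing – 25 °C, 15 min preincubation, 25 min reaction · Measured by – plate fluorescence quenching by hydrolysis product, ex 480/em 530 nm · Read-out – percent enzyme inhibition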
# Runt-SMMHC FRET: inhibitors of RUNX1 Runt–CBFb-SMMHC binding, primary screen, biochemical, FRET, Cerulean-Runt, Venus-CBFb-SMMHC, uHTS. AID 1434, 2008. inhibition, % at 20 µM. hit rate 0.74% among 220,000. Cerulean-Runt/Venus-CBFb-SMMHC FRET ratio 530/480, 1 h;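 active = mean inhibition across duplicate retests at 20 µM reaching about 50%, limit read from the data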;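 note: 0% = DMSO wells and 100% = wells with excess untagged CBFb-SMMHC; inhibitors lower the FRET ratio by blocking Runt binding to CBFb-SMMHC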
# Target sequence (Q01196 whole entry, looked up): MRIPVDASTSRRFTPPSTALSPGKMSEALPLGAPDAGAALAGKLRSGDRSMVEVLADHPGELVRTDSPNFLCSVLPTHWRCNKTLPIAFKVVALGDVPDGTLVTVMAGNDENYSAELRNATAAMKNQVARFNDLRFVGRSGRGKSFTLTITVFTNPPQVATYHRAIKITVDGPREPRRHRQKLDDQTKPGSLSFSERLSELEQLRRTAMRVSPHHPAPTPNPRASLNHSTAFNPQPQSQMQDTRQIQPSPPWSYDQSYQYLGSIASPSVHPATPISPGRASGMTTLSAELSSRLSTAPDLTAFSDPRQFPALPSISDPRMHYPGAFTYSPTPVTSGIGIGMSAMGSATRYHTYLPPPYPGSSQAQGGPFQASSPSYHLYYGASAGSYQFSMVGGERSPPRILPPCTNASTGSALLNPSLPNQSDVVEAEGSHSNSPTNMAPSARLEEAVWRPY
# Target sequence (Q13951 whole entry, looked up): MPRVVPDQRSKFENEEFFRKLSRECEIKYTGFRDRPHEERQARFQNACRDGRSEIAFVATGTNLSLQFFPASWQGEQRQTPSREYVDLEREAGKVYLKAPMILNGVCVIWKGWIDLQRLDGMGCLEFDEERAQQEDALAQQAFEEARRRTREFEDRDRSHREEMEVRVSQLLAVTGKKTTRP
# Runt-CBFb FRET: inhibitors of RUNX1 Runt–CBFb binding, primary screen, biochemical, FRET, Cerulean-Runt, Venus-CBFb, uHTS | Runt-related transcription factor 1 (Homo sapiens) + Core-binding factor subunit beta … | Cerulean-Runt/Venus-CBFb FRET ratio 530/480, 1 h | inhibition, % at 20 µM | hit rate 0.46% among 220,000;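 active = inhibition over about 50% at 20 µM in the single-dose screen, limit read from the data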;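 note: 0% = DMSO wells and 100% = excess unlabeled CBFb competitor control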
#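 Assay system: Cerulean-Runt domain fusion protein, energy donor; Signal: fluorescence energy transfer, 422 nm excitation, 530/480 nm emission; Timing: 1 h compound exposure, room temperature; Control set: unlabeled CBFb; Medium: Tris buffer pH 7.5 with salts and BSA; Compound: single test concentration of 20 µM, 1% DMSO final; Probe or stimulus: Venus-CBFb 100 nM.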
# RanGTP-Imp inh: inhibitors of RanGTP-importin-beta interaction, primary screen, biochemical, FRET, CFP-Ran, YFP-importin-beta, homogeneous. hit rate 1.1% among 300,000. Ran GTPase (GTP-bound) - importin-beta complex. cell-free CFP-Ran/YFP-importin-beta FRET ratio. AID 2216, 2009. inhibition, % (no concentration beside the values);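 active = more than half of the replicate wells show a fall in the fluorescence ratio signal beyond about 16%, limit read from the data, passing the limit was not always enough; inconclusive = exactly half of the replicate wells pass the set limit; inactive = fewer than half of replicates pass the limit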;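 note: 0% = DMSO wells and 100% = Ran loaded with GDP instead of GTP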
# VIM-2 inhibitor: VIM-2 metallo-beta-lactamase inhibitors, primary screen, biochemical, epi-absorbance readout, Pseudomonas aeruginosa enzyme | purified VIM-2, nitrocefin hydrolysis, epi-absorbance fluorescence | hit rate 0.89% among 290,000 | AID 1527, 2009 | inhibition, % at 5.6 µM;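 active = inhibition above the mean of all tested compounds plus 3 SD, cutoff set per screening run, cut at about 7.5% in these data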;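 note: red hydrolysis product quenches plate fluorescence so inhibitors raise well fluorescence; 0% = enzyme with DMSO and 100% = DMSO without enzyme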
# An asterisk follows results filed as active; ? = inconclusive; nt = not tested or not shown.
SMILES,IMP-1 inhibitor,Runt-SMMHC FRET,Runt-CBFb FRET,RanGTP-Imp inh,VIM-2 inhibitor
CSc1cccc(N2C(=O)C3CCCN3C2=S)c1 (stereo not drawn),-2,nt,nt,4,-1
COCCCNC(=O)c1c(N)n(-c2ccccc2)c2nc3ccccc3nc12,-2,81*,54*,87*,-1
CCOC(=O)N1CCN(C(=O)c2ccc3c(SCC(=O)O)c4c(nc3c2)CCCC4)CC1,-6,2,2,0,-3
C=CCNC(=O)c1c(N)n(-c2cccc(S(N)(=O)=O)c2)c2nc3ccccc3nc12,-3,38,80*,nt,5
COc1cnc(-c2ccccn2)nc1Sc1ccccc1Cl,-3,-2,0,0,0
O=C(CSc1nnnn1-c1ccc(F)cc1)Nc1nc2ccccc2s1,4.7*,-3,-4,?,-2
COc1ccc(N2C3=C(CC4=C2CC(C)(C)CC4=O)C(=O)CC(C)(C)C3)cc1,-1,6,5,1,0
CCN1CCN(c2c(/C=C3\SC(=S)N(Cc4ccco4)C3=O)c(C)c(C#N)c(=O)n2C)CC1,6.4*,-120,2,-50,1
CCCn1nc(NC(=O)c2ccco2)c2cc3ccc(C)cc3nc21,nt,48,24,57*,nt
Cc1ccc(S(=O)(=O)N[C@H](C(=O)Oc2ccc3c(C(F)(F)F)cc(=O)oc3c2)c2ccccc2)cc1,0,78*,11,33*,2
CCN(CC)CCCC(C)Nc1c2ccc(Cl)cc2nc2ccc(OC)cc12 (stereo not drawn),-2,85*,12,nt,0
CCOC(=O)c1cn(Cc2ccc(Br)cc2)nn1,-1,0,-3,0,0
Cc1ncc(CO)c(CNc2ccc(-c3nc4ccccc4[nH]3)cc2)c1O,0,nt,nt,0,1
O=C(NCCN1CCOCC1)c1c(O)nc2ccccn2c1=O,-1,nt,nt,3,0
CC(=O)Nc1ccc(C(=O)CN2CCN(c3ccccc3)CC2)cc1,22*,nt,nt,0,-2
N#CC1=C(N)Oc2cc(O)c(C=Nc3ccccc3)cc2C1c1ccccc1 (stereo not drawn),-1,34,27,?,-2
COCCCNC(=S)N1CCCN(c2nc3cc(C)c(C)cc3cc2C#N)CC1,-1,21,16,57*,-1
CCCn1nc(NC(=O)COC)c2cc3cc(C)ccc3nc21,-2,nt,nt,23*,1
Cn1c(CNC(=O)C(Cc2ccccc2)NC(=O)c2ccccc2F)cc(=O)n(C)c1=O (stereo not drawn),1,nt,nt,4,0
COc1cccc(Cn2c(=O)sc3ccccc3c2=O)c1,-1,-1,1,5,1
COc1ccc(C)cc1NC(=O)c1ccc(S(=O)(=O)N2CCCCC2)cc1,-5,nt,nt,-2,-1
O=[N+]([O-])c1cccc(NNS(=O)(=O)c2ccccc2F)c1,-4,nt,nt,?,0
Cc1cccc(S(=O)(=O)c2c(N)n(Cc3ccco3)c3nc4ccccc4nc23)c1,-1,nt,20,18*,2
CC1(C)CC(=O)c2cnc3c(C#N)cnn3c2C1,-1,-2,0,115*,-1
COc1cc2c(cc1OC)CN(CC(=O)Nc1ccc(F)cc1F)CC2,-2,nt,nt,19*,-2
SMILES,IMP-1 inhibitor,Runt-SMMHC FRET,Runt-CBFb FRET,RanGTP-Imp inh,VIM-2 inhibitor
COc1ccccc1OCc1cc(C(=O)N(C)CCC2CCCCO2)no1 (stereo not drawn),-4,nt,nt,0,-5
CC(C)c1nc(SCC(=O)Nc2ccc(N(C)C)cc2)c2ccccc2n1,5.2*,5,7,-3,-4
COc1ccc2nnc(-c3ccccc3)n2n1,-4,-1,0,0,1
CCCc1c(CC)c(=N)c2ccccc2n1C,8.8*,0,-5,4,-4
Cc1ccc(-c2[nH]ncc2C(=O)c2ccccc2C)c(O)c1,-4,nt,nt,-3,-3
CC(=O)Nc1ccc(NC(=O)CSc2ccc(-c3ccc(-n4ccnc4)cc3)nn2)cc1,nt,nt,nt,2,nt
CCOC(=O)N1CCN(C(=O)CNS(=O)(=O)c2c(C)cc(C)cc2C)CC1,-3,nt,nt,-2,-4
COc1ccc2c(Cl)c(C(=O)NC3CCS(=O)(=O)C3)sc2c1 (stereo not drawn),-3,-1,-4,1,-4
O=C(Cc1ccc(F)cc1)Nc1ccc(S(=O)(=O)N2CCCCC2)cc1,-2,1,0,-3,-3
CC(=O)Oc1ccc(C(=O)Nc2cccc(NC(=O)c3ccco3)c2)cc1,-3,nt,nt,0,-1
CCOC(=O)C1CCN(C(=O)c2ccc(Cl)c(Cl)c2)CC1,-4,8,1,nt,-8
CN1CC=C2C(C#N)=C(N)C(C#N)(C#N)C(CCc3ccccc3)C2C1 (stereo not drawn),-2,79*,103*,-2,-4
Cc1nc(Cl)c2c(n1)NC1=C(O2)C(=O)CCC1,-1,73*,-44,-2,0
CN(C)c1ccc(/C=c2/sc3n(c2=O)NC2(c4ccccc4)N(C)C(=O)N(C)C2(c2ccccc2)N=3)cc1 (stereo not drawn),0,-43,-12,20*,-1
Cc1ccc(CNc2ccc3c(c2)ncn3C)cc1,-3,7,21,16*,0
O=C(CCc1ccncc1)N1CCCC(Nc2ccc(F)c(F)c2)C1 (stereo not drawn),-7,nt,nt,-2,-2
Cc1cccn2c(=O)c3cc(S(=O)(=O)c4ccccc4)c(=N)n(CC4CCCO4)c3nc12 (stereo not drawn),-3,81*,12,158*,0
Cc1cc(OCC(=O)NNC(=S)NC(=O)c2ccc(Br)o2)ccc1Cl,-3,nt,nt,nt,-3
CCCN1CCc2c(sc(NC(=O)CCS(=O)(=O)c3ccccc3)c2C(=O)OC)C1,0,nt,nt,155*,-1
CC(=O)c1ccc(Nc2cc(C)nc3ccc(C)cc23)cc1,-1,-2,1,?,8.4*
COc1ccccc1NS(=O)(=O)c1cc(NC(=O)c2ccncc2)ccc1N1CCCC1,-4,-2,-7,-2,-8
Cc1nn2c(NCCN3CCOCC3)c3c(nc2c1-c1ccccc1)CCCC3,-1,-8,-4,-1,-2
CCN(C(=O)c1cc2c(=O)n3cccc(C)c3nc2n1CCCOC)C1CCCCC1,-1,nt,nt,7,2
COc1ccc(CCNC(=O)c2cc3c(=O)n4ccccc4nc3n(Cc3ccco3)c2=N)cc1OC,-3,nt,nt,13,8.1*
